The source of these data is publication PMC4703501 (Leukemia, 2015).

One assay relates to SW480. Briefly: GI50 growth inhibition assay. It counts as cell-based. The following applies: Homo sapiens, SW480, 96 h. In outline: (§1)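 Cell lines were grown in DMEM or RPMI with 10% FBS and pen-strep at 37°C, 5% CO₂, and were mycoplasma-negative. Cells were seeded at 2.5×10³ per 0.1 ml per well, and test compound was added 24 hrs later at the indicated concentrations. Viable cells were measured by resazurin (Cell Titer Blue) read-out 96 hrs post-treatment in duplicate wells.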

Another assay relates to HCT-15. Briefly: GI50 growth inhibition assay. It counts as cell-based. The following applies: Homo sapiens, HCT-15, 96 h. In outline: as §1
The test system of another assay is MDA-MB-231. Briefly: GI50 growth inhibition assay. The following applies: Homo sapiens, MDA-MB-231, 96 h. It counts as cell-based. In outline:
as §1

The test system of assay [1] is Granta 519 and Z138 cell lines. Description: MAP kinase pathway. It counts as cell-based, human. Conditions: 24 hrs.
Assay [2] concerns exponentially growing Z138 cells. Description: p65. It counts as cell-based, human. Conditions: 24 hrs. In outline:
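Exponentially growing Z138 cells were exposed to test compound. Whole-cell extracts were probed by western blot for p65 (NF-kB) phosphorylation.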

The subject of assay [3] is primary patient-derived MCL cells (MEM1 ibrutinib-sensitive, MEM2 ibrutinib-resistant). Description: Annexin V staining of primary patient-derived MCL. It counts as cell-based, human. Conditions: 5µM ON123300; 24 hrs (legend: 18 hrs). In outline:
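Patient MCL specimens (lymph node or peripheral blood) made into single-cell suspensions and cryopreserved in 90% FBS/10% DMSO in liquid nitrogen. Cells exposed to the indicated concentrations of test compound for 18 hrs. Apoptosis read as FITC-Annexin V staining by flow cytometry.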

As usually defined, the GI50 is the concentration giving 50% growth inhibition. The low end stands for greater sensitivity of the cells, the high end for lower sensitivity of the cells.

Each structure is given as a SMILES string.

Take `CN1CCN(c2ccc(Nc3ncc4cc(C#N)c(=O)n(C5CCCC5)c4n3)cc2)CC1` [ON123300, 8-cyclopentyl-2-[4-(4-methyl-piperazin-1-yl)-phenylamino]-7-oxo-7,8-dihydro-pyrid o[2,3-d]pyrimidine-6-carbonitrile]: the GI50 in the assay with SW480 amounted to 100 nM; in the assay on HCT-15, 400 nM; in the assay with MDA-MB-231, 200 nM. Moreover, the “phosphorylation status of MEK or ERK kinases” value in assay [1] is listed as “neither ON123300 nor PD0332991 has any effect”. Besides, the “phosphorylation status of p65 (NF-kB)” value in assay [2] is “no change”. For the same compound, in assay [3], the “cells stained Annexin V+” value is on record as about 100%.
